The text below walks through data of paper PMC5532717 (ACS Central Science, 2017).

The term IC50 denotes the midpoint of a concentration-inhibition curve.

In data set [1] the target is T1, lactase-phlorizin hydrolase (LPH) (Mus musculus, UniProt F8VPT3).
T1 sequence (F8VPT3 869-1931 limits assumed): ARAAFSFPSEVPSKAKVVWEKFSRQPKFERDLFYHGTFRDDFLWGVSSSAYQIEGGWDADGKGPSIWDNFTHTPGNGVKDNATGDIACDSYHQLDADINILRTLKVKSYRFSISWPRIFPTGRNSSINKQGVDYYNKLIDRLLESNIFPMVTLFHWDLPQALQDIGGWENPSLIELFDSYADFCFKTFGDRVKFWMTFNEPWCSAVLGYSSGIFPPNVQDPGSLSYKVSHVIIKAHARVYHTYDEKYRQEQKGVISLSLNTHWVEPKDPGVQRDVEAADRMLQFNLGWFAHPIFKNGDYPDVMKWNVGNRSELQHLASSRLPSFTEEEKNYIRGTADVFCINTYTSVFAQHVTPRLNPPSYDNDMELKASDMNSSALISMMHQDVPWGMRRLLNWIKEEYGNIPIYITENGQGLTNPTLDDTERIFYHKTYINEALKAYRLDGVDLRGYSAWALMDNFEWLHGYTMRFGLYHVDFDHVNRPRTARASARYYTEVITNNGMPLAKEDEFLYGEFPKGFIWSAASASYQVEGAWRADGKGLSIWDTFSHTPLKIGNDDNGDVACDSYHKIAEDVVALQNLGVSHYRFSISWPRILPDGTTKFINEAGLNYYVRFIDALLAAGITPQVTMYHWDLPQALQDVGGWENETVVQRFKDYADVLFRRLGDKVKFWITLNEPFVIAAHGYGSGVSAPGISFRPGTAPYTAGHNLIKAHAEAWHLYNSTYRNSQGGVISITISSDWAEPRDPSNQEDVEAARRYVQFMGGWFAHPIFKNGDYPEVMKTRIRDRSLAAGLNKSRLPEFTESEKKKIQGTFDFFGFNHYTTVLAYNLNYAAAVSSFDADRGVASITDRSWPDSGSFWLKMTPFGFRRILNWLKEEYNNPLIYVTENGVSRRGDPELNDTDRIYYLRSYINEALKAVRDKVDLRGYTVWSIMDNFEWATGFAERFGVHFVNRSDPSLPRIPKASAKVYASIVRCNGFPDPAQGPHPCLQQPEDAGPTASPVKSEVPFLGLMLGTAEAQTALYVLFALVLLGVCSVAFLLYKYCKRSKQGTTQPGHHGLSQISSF
The data set is described as follows: Competitive ABPP against probe 13 in mouse gastrointestinal lysate. It counts as biochemical. The note with it: mouse intestine lysate, 1 h at 37 °C. In short, it runs like this: (§1)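 Mixed mouse duodenum, jejunum and ileum homogenates were made in 25 mM potassium phosphate pH 6.5 with protease inhibitors (40 μg protein). Held 5 min on ice in McIlvaine buffer pH 4 or 7. Incubated 1 h at 37 °C with test compound (final 150 to 0.005 μM, plus 0), then probe 13 for 30 min at 37 °C. Boiled in Laemmli buffer, 10% SDS–PAGE, Cy5 fluorescence scan.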

In data set [2] the test system is maltase-glycoamylase (MGAM). The description is as above. It is filed as biochemical. The note with it: mouse intestine lysate, 1 h at 37 °C. In short, it runs like this:
as §1

The nature of data set [3]: Solvolytic stability in McIlvaine buffer pH 4.0 by NMR. The note with it: McIlvaine buffer pH 4.0, room temperature, 24 h, 1H NMR. It counts as physicochemical.
The target in the next data set is human α-glucosidase GAA (Homo sapiens, UniProt P10253). The data set is described as follows: In vitro apparent IC50, recombinant GAA. It is filed as biochemical. In a few lines:
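The enzyme source was GBA2-overexpressing HEK293T lysate or recombinant human GAA. It was preincubated 30 min at 37 °C with a range of test compound concentrations, then transferred into 4-MU glucoside substrate mixture to measure residual activity. Quenched with 1 M NaOH–glycine pH 10.3; 4-MU fluorescence at λex 366/λem 445 nm. Apparent IC50 is the mean of three technical replicates.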

With `O=S1(=O)O[C@@H]2[C@H](O)[C@@H](O)[C@H](O)[C@@H](CO)[C@@H]2O1` [Compound 5, 1,6-epi-cyclophellitol cyclosulfate], the “competition of off-target probe 13 labeling of LPH” value in data set [1] is given as “not outcompeted”. For the same compound, the “inhibition of probe 13 labeling of MGAM” value in data set [2] is “inhibited”. Besides, the “solvolytic stability (spontaneous hydrolysis)” value in data set [3] is “no spontaneous hydrolysis”. The IC50 on human α-glucosidase GAA was determined as 82 ± 1 nM.
